We go through two molecules from paper PMC7332231 (Journal of the American Chemical Society, 2020).

In test [1] the target is glutathione S-transferase Pi (GSTP1) (Homo sapiens, UniProt P09211). As to the kind of experiment: GSH substrate assay in recombinant GSTP1 lysates. The test is classed as biochemical.
A further test deals with T1, DPP3 (Homo sapiens, UniProt Q9NY33).
T1 sequence (Q9NY33 2-737): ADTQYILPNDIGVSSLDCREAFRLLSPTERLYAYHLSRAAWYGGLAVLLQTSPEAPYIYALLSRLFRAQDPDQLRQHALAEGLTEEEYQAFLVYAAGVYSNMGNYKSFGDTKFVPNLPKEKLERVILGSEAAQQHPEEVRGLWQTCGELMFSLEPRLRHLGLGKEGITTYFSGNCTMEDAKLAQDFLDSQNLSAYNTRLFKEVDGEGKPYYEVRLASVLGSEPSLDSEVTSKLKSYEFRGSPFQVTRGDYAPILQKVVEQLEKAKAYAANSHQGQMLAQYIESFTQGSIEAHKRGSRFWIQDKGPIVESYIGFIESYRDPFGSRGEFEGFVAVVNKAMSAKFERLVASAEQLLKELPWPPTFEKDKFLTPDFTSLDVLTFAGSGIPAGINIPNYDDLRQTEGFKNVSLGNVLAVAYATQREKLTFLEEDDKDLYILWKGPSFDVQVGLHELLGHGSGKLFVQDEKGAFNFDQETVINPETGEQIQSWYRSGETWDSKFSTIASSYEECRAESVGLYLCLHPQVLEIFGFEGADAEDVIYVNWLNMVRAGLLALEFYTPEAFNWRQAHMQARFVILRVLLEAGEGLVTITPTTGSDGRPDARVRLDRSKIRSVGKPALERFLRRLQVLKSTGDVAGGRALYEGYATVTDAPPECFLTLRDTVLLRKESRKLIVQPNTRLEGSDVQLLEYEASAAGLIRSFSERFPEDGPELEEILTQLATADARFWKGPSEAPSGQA
The experiment in a line: peptidase substrate assay. Format: biochemical. In outline: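 Purified DPP3 was exposed to test compound over a concentration series, and its catalytic activity was read by a peptidase substrate assay. IC50 was reported with 95% confidence intervals; data are mean ± s.e.m. from n = 3 biologically independent experiments. Y417 engagement was measured by quantitative chemical proteomics with the HHS-482 probe on soluble proteome from HEK293T cells expressing recombinant human DPP3 (n = 2).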

In a further test the target is T2, YWHAE (Homo sapiens, UniProt P62258).
T2 sequence (P62258 1-255): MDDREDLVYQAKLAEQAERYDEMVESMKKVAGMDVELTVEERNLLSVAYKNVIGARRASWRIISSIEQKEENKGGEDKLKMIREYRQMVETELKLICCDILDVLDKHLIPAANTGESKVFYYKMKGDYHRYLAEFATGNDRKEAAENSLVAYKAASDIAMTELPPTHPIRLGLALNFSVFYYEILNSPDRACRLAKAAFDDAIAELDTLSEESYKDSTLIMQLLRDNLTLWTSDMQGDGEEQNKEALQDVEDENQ
The experiment in a line: competitive SILAC chemical proteomics in DM93 soluble proteome. The test is classed as cell-based.

Bounds are passed on as bounds.

Chain of glutathione S-transferase Pi (GSTP1) (P09211 2-210): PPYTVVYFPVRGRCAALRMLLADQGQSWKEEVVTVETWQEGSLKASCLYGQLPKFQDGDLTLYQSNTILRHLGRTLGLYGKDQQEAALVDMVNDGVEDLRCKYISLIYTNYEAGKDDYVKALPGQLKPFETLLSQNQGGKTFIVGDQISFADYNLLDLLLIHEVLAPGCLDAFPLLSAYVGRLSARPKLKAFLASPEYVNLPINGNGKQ

As usually defined, the IC50 is the concentration that inhibits the measured activity by half. As for `O=S(=O)(c1ccc2ccccc2c1)n1cnc(-c2ccncc2)n1` [JWB198], the IC50 in test [1] came to 16 µM. `COc1ccc(-c2ncn(S(=O)(=O)c3ccc(-c4ccccc4)cc3)n2)cc1` [JWB142] showed an IC50 on DPP3 of 17 µM. The “competitive SILAC chemical proteomics in DM93 soluble proteome (50 μM)” value at YWHAE was > 6 SILAC ratio (SR).
